Assay results as given in ChEMBL document CHEMBL1155278, “3,4-Diaryl-isoxazoles and -imidazoles as potent dual inhibitors of p38alpha mitogen activated protein kinase and casein kinase 1delta” (J Med Chem, 2009).

Key:
[1] = Inhibition of CK2 assessed as residual activity at 0.1 uM by Cherenkov counting relative to control in presence of 5 uM ATP
In short: (§1)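 Single-concentration screen at 0.1 µM across a panel of 76 protein kinases. Each kinase was run at an ATP concentration approximating its ATP Km. Results are % mean residual activity versus control assays without compound (n = 3 ± SD).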

[2] = target: Serine/threonine-protein kinase pim-1 (Homo sapiens) (UniProt P11309); assay: Inhibition of PIM1 assessed as residual activity at 0.1 uM by Cherenkov counting relative to control in presence of 20 uM ATP
In short: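 Single-concentration selectivity screen at 0.1 μM against a panel of 76 protein kinases. Each kinase was run at an ATP level approximating its Km for ATP. Output is mean residual activity as % of the control assay without compound, n = 3 ± SD.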

[3] = target: Aurora kinase B (Homo sapiens) (UniProt Q96GD4); assay: Inhibition of Aurora B assessed as residual activity at 0.1 uM by Cherenkov counting relative to control in presence of 20 uM ATP; in short: as §1
[4] = target: Calcium/calmodulin-dependent protein kinase kinase 1 (Homo sapiens) (UniProt Q8N5S9); assay: Inhibition of CAMKKalpha assessed as residual activity at 10 uM by Cherenkov counting relative to control
In short: (§2)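 Single-point profiling at 10 µM in a panel of 78 protein kinases. Kinase activity is expressed as a percentage relative to control assays without compound.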

[5] = target: Glycogen synthase kinase-3 beta (Homo sapiens) (UniProt P49841); assay: Inhibition of GSK3-beta assessed as residual activity at 10 uM by Cherenkov counting relative to control in presence of 5 uM ATP; in short: as §2
[6] = target: T1, MAP kinase-activated protein kinase 5 (Homo sapiens) (UniProt Q8IW41); assay: Inhibition of PRAK assessed as residual activity at 10 uM by Cherenkov counting relative to control in presence of 20 uM ATP
T1 sequence (whole entry): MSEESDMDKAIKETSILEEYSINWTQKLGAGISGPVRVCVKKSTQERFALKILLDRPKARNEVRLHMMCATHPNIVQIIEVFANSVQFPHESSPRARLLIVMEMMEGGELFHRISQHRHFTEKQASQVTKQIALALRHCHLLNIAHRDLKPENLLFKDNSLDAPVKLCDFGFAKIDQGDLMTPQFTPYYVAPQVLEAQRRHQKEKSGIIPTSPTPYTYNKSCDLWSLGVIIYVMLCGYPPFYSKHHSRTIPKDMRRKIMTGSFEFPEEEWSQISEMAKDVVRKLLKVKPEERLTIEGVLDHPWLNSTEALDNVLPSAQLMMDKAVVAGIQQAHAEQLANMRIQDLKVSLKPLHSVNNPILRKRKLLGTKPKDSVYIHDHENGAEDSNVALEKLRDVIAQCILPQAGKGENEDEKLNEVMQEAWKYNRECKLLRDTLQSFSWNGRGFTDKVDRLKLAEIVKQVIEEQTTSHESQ
In short: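 Single-concentration profiling at 10 μM in a 78-kinase panel. Kinase activity is expressed as a percentage of control assays run without compound.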

[7] = target: T2, Dual specificity tyrosine-phosphorylation-regulated kinase 2 (Homo sapiens) (UniProt Q92630); assay: Inhibition of DYRK2 assessed as residual activity at 10 uM by Cherenkov counting relative to control in presence of 50 uM ATP; in short: as §2
T2 sequence (whole entry): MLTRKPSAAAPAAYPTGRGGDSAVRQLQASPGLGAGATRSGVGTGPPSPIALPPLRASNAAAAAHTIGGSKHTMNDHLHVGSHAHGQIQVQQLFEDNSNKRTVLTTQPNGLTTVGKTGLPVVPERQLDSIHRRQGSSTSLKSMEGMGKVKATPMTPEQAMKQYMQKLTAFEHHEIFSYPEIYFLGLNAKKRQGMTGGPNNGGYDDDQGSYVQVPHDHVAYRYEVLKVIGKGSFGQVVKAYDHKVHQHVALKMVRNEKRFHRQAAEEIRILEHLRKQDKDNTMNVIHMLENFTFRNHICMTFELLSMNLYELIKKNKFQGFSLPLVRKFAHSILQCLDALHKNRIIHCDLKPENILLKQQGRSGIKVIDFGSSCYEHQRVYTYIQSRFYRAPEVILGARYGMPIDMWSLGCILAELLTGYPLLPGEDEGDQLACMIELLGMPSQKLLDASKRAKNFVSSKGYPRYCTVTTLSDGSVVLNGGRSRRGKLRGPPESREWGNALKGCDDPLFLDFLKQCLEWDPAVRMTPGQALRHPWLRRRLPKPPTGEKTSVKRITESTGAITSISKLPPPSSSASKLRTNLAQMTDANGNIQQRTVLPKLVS

[8] = target: MAP/microtubule affinity-regulating kinase 3 (Homo sapiens) (UniProt P27448); assay: Inhibition of MARK3 assessed as residual activity at 10 uM by Cherenkov counting relative to control in presence of 5 uM ATP
[9] = target: Tyrosine-protein kinase Lck (Homo sapiens) (UniProt P06239); assay: Inhibition of Lck assessed as residual activity at 10 uM by Cherenkov counting relative to control in presence of 50 uM ATP
[10] = target: T3, Eukaryotic elongation factor 2 kinase (Homo sapiens) (UniProt O00418); assay: Inhibition of EF2K assessed as residual activity at 10 uM by Cherenkov counting relative to control in presence of 5 uM ATP; in short: as §2
T3 sequence (whole entry): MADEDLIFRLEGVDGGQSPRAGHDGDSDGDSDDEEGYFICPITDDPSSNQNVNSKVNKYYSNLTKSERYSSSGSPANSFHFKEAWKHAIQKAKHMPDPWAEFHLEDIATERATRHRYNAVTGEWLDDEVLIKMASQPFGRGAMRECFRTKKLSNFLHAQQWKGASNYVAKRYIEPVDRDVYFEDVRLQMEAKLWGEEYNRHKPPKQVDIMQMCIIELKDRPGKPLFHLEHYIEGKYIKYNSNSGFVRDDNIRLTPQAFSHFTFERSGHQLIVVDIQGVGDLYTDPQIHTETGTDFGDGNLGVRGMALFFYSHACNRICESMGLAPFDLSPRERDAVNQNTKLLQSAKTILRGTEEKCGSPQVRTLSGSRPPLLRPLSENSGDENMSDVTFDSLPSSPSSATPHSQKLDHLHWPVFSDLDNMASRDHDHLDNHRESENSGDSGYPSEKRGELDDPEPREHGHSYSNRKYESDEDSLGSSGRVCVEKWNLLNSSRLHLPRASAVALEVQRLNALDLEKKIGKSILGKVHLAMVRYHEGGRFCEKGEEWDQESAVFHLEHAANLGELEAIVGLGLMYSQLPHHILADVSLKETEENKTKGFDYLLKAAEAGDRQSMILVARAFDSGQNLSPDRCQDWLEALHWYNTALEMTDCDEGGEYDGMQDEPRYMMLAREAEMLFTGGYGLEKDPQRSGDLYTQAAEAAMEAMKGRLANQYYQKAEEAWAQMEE

[11] = target: Maternal embryonic leucine zipper kinase (Homo sapiens) (UniProt Q14680); assay: Inhibition of MELK assessed as residual activity at 10 uM by Cherenkov counting relative to control in presence of 50 uM ATP
Chain of Maternal embryonic leucine zipper kinase (Homo sapiens) (Q14680 whole entry, looked up): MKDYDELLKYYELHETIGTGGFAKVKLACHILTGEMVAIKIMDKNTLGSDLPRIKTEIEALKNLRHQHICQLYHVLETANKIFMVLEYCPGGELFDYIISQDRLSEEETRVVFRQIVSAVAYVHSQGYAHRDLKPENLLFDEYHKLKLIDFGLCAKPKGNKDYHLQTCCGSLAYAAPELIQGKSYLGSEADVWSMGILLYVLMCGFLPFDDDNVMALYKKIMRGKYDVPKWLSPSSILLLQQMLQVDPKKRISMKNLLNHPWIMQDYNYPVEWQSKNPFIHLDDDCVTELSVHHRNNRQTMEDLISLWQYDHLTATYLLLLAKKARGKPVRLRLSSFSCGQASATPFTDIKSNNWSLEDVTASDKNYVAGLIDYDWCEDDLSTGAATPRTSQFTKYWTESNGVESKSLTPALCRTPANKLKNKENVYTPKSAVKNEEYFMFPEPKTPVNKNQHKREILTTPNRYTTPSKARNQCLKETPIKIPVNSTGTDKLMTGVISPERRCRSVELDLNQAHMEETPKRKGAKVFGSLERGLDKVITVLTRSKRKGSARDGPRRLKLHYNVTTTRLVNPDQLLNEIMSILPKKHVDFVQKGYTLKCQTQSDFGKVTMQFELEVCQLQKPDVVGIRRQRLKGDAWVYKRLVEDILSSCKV

Chain of Serine/threonine-protein kinase pim-1 (Homo sapiens) (P11309 whole entry, looked up): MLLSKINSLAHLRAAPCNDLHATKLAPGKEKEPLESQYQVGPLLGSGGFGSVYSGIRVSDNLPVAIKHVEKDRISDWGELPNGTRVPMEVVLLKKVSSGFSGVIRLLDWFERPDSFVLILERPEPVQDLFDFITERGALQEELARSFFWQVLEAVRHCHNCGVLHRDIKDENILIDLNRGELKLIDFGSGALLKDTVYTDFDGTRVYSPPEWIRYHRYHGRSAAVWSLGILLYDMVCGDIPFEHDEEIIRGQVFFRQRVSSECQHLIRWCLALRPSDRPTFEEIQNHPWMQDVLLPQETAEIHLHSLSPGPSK
Chain of Calcium/calmodulin-dependent protein kinase kinase 1 (Homo sapiens) (Q8N5S9 whole entry, looked up): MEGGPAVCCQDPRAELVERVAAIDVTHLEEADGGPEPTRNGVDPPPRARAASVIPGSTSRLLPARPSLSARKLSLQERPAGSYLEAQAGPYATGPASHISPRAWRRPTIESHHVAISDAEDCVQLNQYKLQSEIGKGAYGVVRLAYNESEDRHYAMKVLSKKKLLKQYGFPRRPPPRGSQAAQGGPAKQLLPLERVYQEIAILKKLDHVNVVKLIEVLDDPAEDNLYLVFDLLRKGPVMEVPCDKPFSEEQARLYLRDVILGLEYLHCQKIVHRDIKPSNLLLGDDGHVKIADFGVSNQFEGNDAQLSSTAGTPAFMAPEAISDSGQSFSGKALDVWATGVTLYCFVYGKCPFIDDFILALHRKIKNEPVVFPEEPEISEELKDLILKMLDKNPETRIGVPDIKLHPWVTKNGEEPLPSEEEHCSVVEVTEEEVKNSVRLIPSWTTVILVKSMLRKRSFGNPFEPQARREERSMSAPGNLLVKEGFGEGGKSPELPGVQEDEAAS
Chain of Aurora kinase B (Homo sapiens) (Q96GD4 whole entry): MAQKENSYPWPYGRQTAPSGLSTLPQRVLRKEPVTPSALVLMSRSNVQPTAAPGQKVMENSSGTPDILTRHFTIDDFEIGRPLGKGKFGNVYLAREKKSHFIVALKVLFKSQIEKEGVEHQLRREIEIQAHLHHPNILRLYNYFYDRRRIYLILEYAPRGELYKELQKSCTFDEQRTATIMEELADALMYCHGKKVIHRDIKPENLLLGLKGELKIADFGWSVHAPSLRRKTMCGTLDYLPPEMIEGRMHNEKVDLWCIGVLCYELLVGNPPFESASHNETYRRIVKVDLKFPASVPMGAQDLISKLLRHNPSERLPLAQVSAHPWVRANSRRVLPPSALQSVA
Chain of Glycogen synthase kinase-3 beta (Homo sapiens) (P49841 whole entry, looked up): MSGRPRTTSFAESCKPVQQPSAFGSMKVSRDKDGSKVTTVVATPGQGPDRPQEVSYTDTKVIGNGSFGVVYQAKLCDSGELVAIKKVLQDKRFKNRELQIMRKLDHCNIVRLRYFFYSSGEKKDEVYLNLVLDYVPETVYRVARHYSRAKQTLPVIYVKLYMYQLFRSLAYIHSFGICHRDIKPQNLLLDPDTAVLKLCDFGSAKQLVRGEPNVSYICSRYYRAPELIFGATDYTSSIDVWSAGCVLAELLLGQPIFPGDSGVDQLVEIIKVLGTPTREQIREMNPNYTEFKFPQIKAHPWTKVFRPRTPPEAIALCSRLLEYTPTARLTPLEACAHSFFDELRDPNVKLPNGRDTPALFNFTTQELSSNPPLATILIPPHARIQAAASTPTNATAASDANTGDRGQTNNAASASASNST
Chain of Tyrosine-protein kinase Lck (Homo sapiens) (P06239 2-509 limits assumed): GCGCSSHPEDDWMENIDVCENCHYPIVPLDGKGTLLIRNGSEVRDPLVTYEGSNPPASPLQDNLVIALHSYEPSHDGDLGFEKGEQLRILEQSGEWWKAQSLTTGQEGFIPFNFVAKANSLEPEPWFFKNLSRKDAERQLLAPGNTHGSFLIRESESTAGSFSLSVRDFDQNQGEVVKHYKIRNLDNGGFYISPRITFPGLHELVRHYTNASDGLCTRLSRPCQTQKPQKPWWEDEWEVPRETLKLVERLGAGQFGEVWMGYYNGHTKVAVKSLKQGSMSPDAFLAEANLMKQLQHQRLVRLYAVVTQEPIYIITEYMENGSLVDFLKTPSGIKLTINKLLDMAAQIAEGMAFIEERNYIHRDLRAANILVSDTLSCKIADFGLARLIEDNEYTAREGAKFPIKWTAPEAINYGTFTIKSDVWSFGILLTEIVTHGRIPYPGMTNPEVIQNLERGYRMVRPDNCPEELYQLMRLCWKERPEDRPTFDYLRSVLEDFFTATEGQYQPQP
Chain of MAP/microtubule affinity-regulating kinase 3 (Homo sapiens) (P27448 whole entry, looked up): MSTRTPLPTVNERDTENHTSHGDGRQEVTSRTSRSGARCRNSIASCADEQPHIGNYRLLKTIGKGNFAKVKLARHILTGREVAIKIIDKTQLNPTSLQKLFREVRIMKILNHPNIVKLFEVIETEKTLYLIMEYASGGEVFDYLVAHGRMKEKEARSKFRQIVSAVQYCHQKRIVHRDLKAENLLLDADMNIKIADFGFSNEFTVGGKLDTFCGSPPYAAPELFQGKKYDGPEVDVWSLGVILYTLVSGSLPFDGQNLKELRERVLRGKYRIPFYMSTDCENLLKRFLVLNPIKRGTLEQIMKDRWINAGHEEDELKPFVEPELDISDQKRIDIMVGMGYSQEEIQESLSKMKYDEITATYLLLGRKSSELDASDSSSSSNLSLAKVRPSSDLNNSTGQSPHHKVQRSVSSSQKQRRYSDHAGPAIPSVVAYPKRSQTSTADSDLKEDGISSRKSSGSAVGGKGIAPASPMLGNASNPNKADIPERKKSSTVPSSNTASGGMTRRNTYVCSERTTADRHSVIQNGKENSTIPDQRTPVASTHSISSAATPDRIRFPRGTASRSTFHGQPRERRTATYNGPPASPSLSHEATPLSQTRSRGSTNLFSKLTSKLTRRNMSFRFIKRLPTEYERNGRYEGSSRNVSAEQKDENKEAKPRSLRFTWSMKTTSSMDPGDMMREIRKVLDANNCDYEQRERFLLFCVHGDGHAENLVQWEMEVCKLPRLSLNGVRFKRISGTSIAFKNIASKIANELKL

| SMILES | Activity [1] [%] | Activity [2] [%] | Activity [3] [%] | Activity [4] [%] | Activity [5] [%] | Activity [6] [%] | Activity [7] [%] | Activity [8] [%] | Activity [9] [%] | Activity [10] [%] | Activity [11] [%] |
| --- | --- | --- | --- | --- | --- | --- | --- | --- | --- | --- | --- |
| COc1ccc(/C=C/C(=O)Nc2cc(-c3[nH]c(SC)nc3-c3ccc(F)cc3)ccn2)c(OC)c1 | 115 | 98 | 93 | – | – | – | – | – | – | – | – |
| COc1ccc(/C=C/C(=O)Nc2cc(-c3[nH]c([S+](C)[O-])nc3-c3ccc(F)cc3)ccn2)c(OC)c1 (configuration not stated) | 122 | 109 | 93 | – | – | – | – | – | – | – | – |
| CC(C)c1noc(-c2ccc(F)cc2)c1-c1ccncc1 | – | – | – | 103 | 85 | 98 | 104 | 92 | 64 | 107 | 108 |
| CC(C)c1onc(-c2ccc(F)cc2)c1-c1ccncc1 | – | – | – | 91 | 75 | 88 | 101 | 95 | 42 | 107 | 78 |
